Active and inactive are the calls of the source.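 How the source made its calls, unless noted: active means potentiation averaged over duplicate wells exceeding buffer-only control mean by more than 3 SD; inactive means the rest.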
Key:
[1] = thallium flux activation in parental CHO cells, counter-screen for KCNQ1 potentiator project (AID 493006;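 active means duplicate-averaged activation above buffer control mean plus 5 SD of those controls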;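 on activation: fluorescence ratio of max minus min over baseline after K+ and Tl+ depolarization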); settings: parental CHO-K1 cells, FluxOR thallium flux, at 10 µM; hits give high values
How it was run: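 Material: untransfected host CHO-K1 cells with FluxOR thallium dye. Timing: overnight 37 °C plating, 90 min RT dye, 20 min compound. Detection: kinetic FluxOR fluorescence, 10 s baseline, 110 s after stimulus. Read-out basis: max-minus-min fluorescence over baseline, percent of buffer-to-R-L3 span. Replicates: duplicate wells per compound, percent values averaged.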

[2] = molecular target: Potassium voltage-gated channel subfamily KQT member 1 (Homo sapiens) (UniProt P51787); assay: KCNQ1 potassium channel potentiators, confirmation, FluxOR thallium flux, CHO cells, duplicates (AID 493007); settings: KCNQ1 cell line, FluxOR thallium flux fluorescence, at 10 µM; hits give high values, % of reference activator effect, buffer zero;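 on outcome: cells depolarized by a potassium plus thallium sulfate stimulus after compound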
Potassium voltage-gated channel subfamily KQT member 1 (Homo sapiens), sequence (P51787 whole entry, looked up): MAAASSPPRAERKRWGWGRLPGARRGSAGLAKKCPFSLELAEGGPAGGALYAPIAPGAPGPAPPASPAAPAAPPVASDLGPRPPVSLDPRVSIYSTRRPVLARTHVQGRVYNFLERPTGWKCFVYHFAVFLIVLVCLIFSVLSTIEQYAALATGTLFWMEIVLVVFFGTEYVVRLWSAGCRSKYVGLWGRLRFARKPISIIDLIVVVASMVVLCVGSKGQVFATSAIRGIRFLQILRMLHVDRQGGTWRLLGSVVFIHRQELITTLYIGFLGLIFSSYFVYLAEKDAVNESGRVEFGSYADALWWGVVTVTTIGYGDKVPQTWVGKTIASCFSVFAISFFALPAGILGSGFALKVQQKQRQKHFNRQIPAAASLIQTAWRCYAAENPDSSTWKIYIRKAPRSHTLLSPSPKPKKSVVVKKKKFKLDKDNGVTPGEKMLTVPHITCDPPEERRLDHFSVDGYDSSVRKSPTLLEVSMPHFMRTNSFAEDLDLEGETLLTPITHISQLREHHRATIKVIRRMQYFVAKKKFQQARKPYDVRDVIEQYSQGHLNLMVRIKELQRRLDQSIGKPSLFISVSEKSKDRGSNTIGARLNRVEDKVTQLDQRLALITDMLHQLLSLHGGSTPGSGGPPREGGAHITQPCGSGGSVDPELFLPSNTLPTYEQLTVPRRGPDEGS
How it was run: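 Test system – KCNQ1-expressing CHO cell line · Incubation – FluxOR dye loading 90 min, compound exposure 20 min, room temperature · Detection – FluxOR Tl+ flux fluorescence, 10 s baseline plus 110 s recording · Controls – buffer-only wells as 0% and R-L3 activator as 100%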

[3] = molecular target: Potassium voltage-gated channel subfamily KQT member 2 (Rattus norvegicus) (UniProt O88943); assay: rat KCNQ2 channel potentiation, selectivity assay for KCNQ1 potentiator project, KCNQ2-CHO-K1 cells (AID 493009;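 active means mean duplicate potentiation above the buffer control mean plus 5 SD of buffer wells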;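 further: assay conditions were tuned for KCNQ1 rather than KCNQ2 modulators; signal is max minus min fluorescence divided by baseline after thallium stimulus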); settings: FluxOR thallium flux fluorescence, at 10 µM; hits give high values, scaled: buffer 0, activator control 100
Potassium voltage-gated channel subfamily KQT member 2 (Rattus norvegicus), sequence (O88943 whole entry, looked up): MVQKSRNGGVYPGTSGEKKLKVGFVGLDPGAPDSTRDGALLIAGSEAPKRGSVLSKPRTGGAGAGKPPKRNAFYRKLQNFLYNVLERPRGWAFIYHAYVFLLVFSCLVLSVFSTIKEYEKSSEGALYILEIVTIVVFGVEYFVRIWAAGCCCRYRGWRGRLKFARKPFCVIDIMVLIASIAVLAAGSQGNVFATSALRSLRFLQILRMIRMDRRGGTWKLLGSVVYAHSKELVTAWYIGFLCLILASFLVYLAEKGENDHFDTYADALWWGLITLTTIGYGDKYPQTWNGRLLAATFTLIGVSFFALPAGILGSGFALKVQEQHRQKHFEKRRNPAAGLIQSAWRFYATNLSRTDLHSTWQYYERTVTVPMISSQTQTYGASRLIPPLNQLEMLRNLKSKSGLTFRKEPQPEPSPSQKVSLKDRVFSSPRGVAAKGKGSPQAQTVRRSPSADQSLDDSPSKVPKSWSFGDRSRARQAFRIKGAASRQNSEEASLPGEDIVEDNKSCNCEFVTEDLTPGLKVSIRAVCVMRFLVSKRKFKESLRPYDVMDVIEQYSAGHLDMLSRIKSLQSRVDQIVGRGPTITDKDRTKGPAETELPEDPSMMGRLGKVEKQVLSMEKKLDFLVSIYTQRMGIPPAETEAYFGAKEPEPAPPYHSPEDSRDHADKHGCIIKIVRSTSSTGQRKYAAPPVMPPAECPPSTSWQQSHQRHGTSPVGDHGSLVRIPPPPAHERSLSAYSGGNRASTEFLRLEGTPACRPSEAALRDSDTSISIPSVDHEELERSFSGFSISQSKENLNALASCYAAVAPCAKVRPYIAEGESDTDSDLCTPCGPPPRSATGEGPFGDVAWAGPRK

[4] = molecular target: Potassium voltage-gated channel subfamily KQT member 1 (Homo sapiens) (UniProt P51787); assay: KCNQ1 channel current potentiators, confirmation, orthogonal assay for KCNQ1 potentiator project, IonWorks patch clamp, KCNQ1-CHO cells (AID 493184;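 active means current rise at least 3 SD above the untreated control mean in each of two repeat wells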;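 on current potentiation: percent change of the same well's current before compound addition so 0% = no change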); settings: automated patch clamp current, at 10 µM; hits give high values
How it was run: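 Read-out: Percent current increase versus pre-compound level | Assay system: CHO cells carrying KCNQ1 | Measured by: Automated perforated-patch electrophysiology | Medium: External bath solution at pH 7.4 | Dosing: One dose, 10 µM final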

Structure (SMILES)	outcome [1]	outcome [2]	outcome [3]	outcome [4]	activation [1]	potentiation [2]	potentiation [3]	current potentiation [4]
COC(=O)c1ccc(CNC(=O)c2ccc(COc3ccccc3)cc2)cc1	inactive	inactive	inactive	inactive				
COc1ccc2c(c1)c(=O)c(C(=O)O)c(-c1ccc3c(c1)OCO3)n2C	inactive	inactive	inactive	inactive				
S=c1[nH]c(-c2ccccc2)cn1/N=C/c1cccc2ccccc12				inactive	174% (active)	65.5% (active)	184% (active)	
O=C(NC(=S)Nc1ccccc1)c1cc(-c2ccccc2)nc2ccccc12				inactive	158% (active)	75% (active)	194% (active)	
O=C(NC(=S)N(CC1CCC1)CC1CCCO1)c1cccc([N+](=O)[O-])c1 (stereo not given)				inactive	224% (active)	74.5% (active)	216% (active)	
CC(C)CC(=O)NC(=S)Nc1nc(-c2ccccc2)cs1				inactive	284% (active)	152% (active)	316% (active)	
CCOC(=O)c1cc(CC)sc1NC(=O)CC1Sc2ccc(C(F)(F)F)cc2NC1=O (stereo not given)	inactive	inactive	inactive	inactive				
COc1cccc(NC(=O)c2cncs2)c1	inactive	inactive	inactive	inactive				
Oc1oc(-c2cccc3ccccc23)nc1/C=N/c1nccs1	inactive			inactive		48.5% (active)	164% (active)	
O=C(NC(=S)Nc1ccccc1N1CCCC1)c1cccs1				inactive	150% (active)	104% (active)	212% (active)	
O=C1Nc2cc(C(=O)NCCCN3CCOCC3)ccc2S/C1=C/c1cccc(Cl)c1	inactive	inactive	inactive	inactive				
OC(CNC1CCCCC1)COCCOc1ccc(Br)cc1 (stereo not given)	inactive	inactive	inactive	inactive				
COC(=O)c1ccc(C(=O)NC(=S)Nc2nc3c(s2)CCCC3)cc1				inactive	210% (active)	169% (active)	411% (active)	
Cc1cc(NS(=O)(=O)c2ccc(NC(=O)C(C)Oc3ccccc3Cl)cc2)no1 (stereo not given)	inactive	inactive	inactive	inactive				
Cc1cccc(-n2c(C)cc(/C=N/NC(N)=S)c2C)c1	inactive	inactive	inactive	inactive				
Cc1ccc(-c2ccnc(=S)[nH]2)cc1	inactive	inactive	inactive	inactive				
Cc1ccc(C(=O)O/N=C(\N)Cc2cccs2)c(Cl)c1	inactive	inactive	inactive	inactive				
CCc1ccc(NC(=O)CSc2nc3ccsc3c(=O)n2CCC(=O)O)cc1				inactive	148% (active)	33% (active)	172% (active)	
C[C@@H](NC(=O)OC(C)(C)C)c1nnc(S(=O)(=O)Cc2ccccc2)o1	inactive	inactive		inactive			158% (active)	
CC(C)NC(=O)C1(S(=O)(=O)c2ccccc2)CC=CC1	inactive	inactive	inactive	inactive				

Structure (SMILES)	outcome [1]	outcome [2]	outcome [3]	outcome [4]	activation [1]	potentiation [2]	potentiation [3]	current potentiation [4]
O=C(NC(=S)N1CCCC(C(F)(F)F)C1)c1ccc(F)cc1 (stereo not given)				inactive	296% (active)	66.5% (active)	260% (active)	
CC(=O)CC1(OC(C)=O)C(=O)N(C)c2ccccc21 (stereo not given)	inactive	inactive	inactive	inactive				
Cc1ccc(C2C(/C=C3/SC(=S)NC3=O)=C(c3cccs3)Oc3ccccc32)cc1 (stereo not given)			inactive	inactive	142% (active)	33% (active)		
N=c1ccn(CC(=O)c2ccc(-c3ccccc3)cc2)cc1	inactive	inactive	inactive	inactive				
S=c1[nH]nc(-c2cccs2)n1/N=C/c1c(Cl)cccc1Cl	inactive			inactive		30% (active)	196% (active)	
CC(C)(C)c1ccc(Oc2ccc(N)cn2)cc1				inactive	260% (active)	81.5% (active)	282% (active)	
Cn1ncc2c(O/N=C(\N)c3ccc(C(C)(C)C)cc3)ncnc21	inactive	inactive	inactive	inactive				
O=C(O)CSc1cc(NS(=O)(=O)c2ccc(Br)cc2)c2ccccc2c1O	inactive	inactive	inactive	inactive				
CCOC(=O)c1sc(NC(=S)NC(=O)c2ccc(OC)cc2)nc1C	inactive	inactive	inactive	inactive				
O=c1c(Cl)c(Cl)cnn1Cc1nnc(-c2ccccc2Br)o1	inactive	inactive	inactive					14.7% (active)
Cc1c(-c2ccccc2)sc2nc[nH]c(=S)c12				inactive	307% (active)	130% (active)	304% (active)	
Cc1ccc(-c2ccc(=O)n(Cc3cccc(Br)c3)n2)cc1	inactive	inactive	inactive	inactive				
O=c1c2ccccc2sn1-c1ccccc1				inactive	180% (active)	59% (active)	148% (active)	
CCOc1ccccc1NC(=O)C(=O)CC(=O)c1ccc(OC)cc1				inactive	164% (active)	64.5% (active)	216% (active)	
CCC1(c2ccc(Cl)cc2)NC(=S)N(c2ccccc2)N1 (stereo not given)				inactive	405% (active)	150% (active)	375% (active)	
CCC(=O)NNc1nc2c(Cl)cccc2s1	inactive	inactive	inactive	inactive				
Fc1cccc2sc(Nc3nnc(-c4ccco4)o3)nc12				inactive	354% (active)	100% (active)	381% (active)	
COc1cccc(C(=O)NC(=S)Nc2ccc3c4c(cccc24)CC3)c1	inactive		inactive	inactive		25.5% (active)		
COc1ccc(NS(=O)(=O)c2ccc(N/N=C(\C)c3ccncc3)c([N+](=O)[O-])c2)cc1	inactive	inactive	inactive	inactive				
CC1CCN(C(=S)NC(=O)c2ccccc2)CC1	inactive	inactive		inactive			150% (active)	

Structure (SMILES)	outcome [1]	outcome [2]	outcome [3]	outcome [4]	activation [1]	potentiation [2]	potentiation [3]	current potentiation [4]
O=C(Nc1nnc(-c2ccc(F)cc2)o1)c1cc(Cl)sc1Cl				inactive	330% (active)	118% (active)	284% (active)	
CC(=O)Nc1ccc(S(=O)(=O)N2CCC(C(=O)O)CC2)cc1	inactive	inactive	inactive	inactive				
O=C(c1ccco1)N1CCN(S(=O)(=O)c2ccc(F)cc2)CC1	inactive	inactive	inactive	inactive				
CC(C)CSc1n[nH]c(=S)s1	inactive	inactive		inactive			145% (active)	
O=C1OCCC1Sc1nc2ccccc2c(=O)n1Cc1ccc(F)cc1 (stereo not given)				inactive	158% (active)	44% (active)	169% (active)	
COc1cccc(/C=N/n2c(-c3cccs3)n[nH]c2=S)c1				inactive	286% (active)	160% (active)	265% (active)	
Cc1cc(/C=N/NC(=O)CC#N)c(C)n1-c1ccc([N+](=O)[O-])cc1	inactive	inactive	inactive	inactive				
Cc1ccc(Cc2c[nH]c(=S)s2)cc1				inactive	348% (active)	126% (active)	343% (active)	
Cc1nc(-c2nc(-c3c(C(=O)NNC(=O)c4ccc(Cl)cc4)noc3C)cs2)cs1				inactive	140% (active)	54.5% (active)	184% (active)	
CC(=O)CSc1ncnc2sc3c(c12)CCC(C)C3 (stereo not given)				inactive	474% (active)	154% (active)	406% (active)	
CCOC(=O)Cn1c(=N)n(CCOc2ccc(Br)cc2)c2ccccc21	inactive	inactive	inactive	inactive				
O=C(O)c1ccccc1NS(=O)(=O)c1cccc(-n2sc3ccccc3c2=O)c1			inactive	inactive	154% (active)	18% (active)		
Cc1ccc2oc(C(=O)N3CCN(c4cccc(C)n4)CC3)c(C)c2c1	inactive	inactive	inactive	inactive				
O=C(c1ccc(-c2ccccc2)cc1)N1CCCC1				inactive	188% (active)	217% (active)	233% (active)	
COCCn1c(SCC(=O)NCc2ccc3c(c2)OCO3)nnc1C(C)C	inactive	inactive	inactive	inactive				
Cc1ccc(Cl)cc1N1CCN(C(=O)c2ccc(CN3CCOCC3)cc2)CC1	inactive	inactive	inactive	inactive				
O=C(Cn1c(=O)c2c(ncn2Cc2ccccc2)n(Cc2ccccc2)c1=O)N1CCc2ccccc21	inactive	inactive	inactive	inactive				
O=C(Nc1nnc(-c2ccc3c(c2)CCCC3)o1)c1ccccc1				inactive	266% (active)	130% (active)	400% (active)	
O=C(NC(=S)NCc1ccccc1)c1cccs1				inactive	167% (active)	81% (active)	232% (active)	
Cc1cc(C)n(CC(=O)N2CCCC(N3CCN(c4ccccc4C)CC3)C2)n1 (stereo not given)				inactive	174% (active)	79% (active)	206% (active)	
